In ChEMBL document CHEMBL1127630, “New dual inhibitors of neutral endopeptidase and angiotensin-converting enzyme: rational design, bioavailability, and pharmacological responses in experimental hypertension” (J Med Chem, 1994):

Experiments:
[1] = molecular target: T1, Angiotensin-converting enzyme (Mus musculus) (UniProt P09470); assay: Inhibition of lung Angiotensin Converting Enzyme (ACE) in mouse at a dose of 2.6*10e-5 mol/kg after 20 min oral administration
T1 sequence (whole entry): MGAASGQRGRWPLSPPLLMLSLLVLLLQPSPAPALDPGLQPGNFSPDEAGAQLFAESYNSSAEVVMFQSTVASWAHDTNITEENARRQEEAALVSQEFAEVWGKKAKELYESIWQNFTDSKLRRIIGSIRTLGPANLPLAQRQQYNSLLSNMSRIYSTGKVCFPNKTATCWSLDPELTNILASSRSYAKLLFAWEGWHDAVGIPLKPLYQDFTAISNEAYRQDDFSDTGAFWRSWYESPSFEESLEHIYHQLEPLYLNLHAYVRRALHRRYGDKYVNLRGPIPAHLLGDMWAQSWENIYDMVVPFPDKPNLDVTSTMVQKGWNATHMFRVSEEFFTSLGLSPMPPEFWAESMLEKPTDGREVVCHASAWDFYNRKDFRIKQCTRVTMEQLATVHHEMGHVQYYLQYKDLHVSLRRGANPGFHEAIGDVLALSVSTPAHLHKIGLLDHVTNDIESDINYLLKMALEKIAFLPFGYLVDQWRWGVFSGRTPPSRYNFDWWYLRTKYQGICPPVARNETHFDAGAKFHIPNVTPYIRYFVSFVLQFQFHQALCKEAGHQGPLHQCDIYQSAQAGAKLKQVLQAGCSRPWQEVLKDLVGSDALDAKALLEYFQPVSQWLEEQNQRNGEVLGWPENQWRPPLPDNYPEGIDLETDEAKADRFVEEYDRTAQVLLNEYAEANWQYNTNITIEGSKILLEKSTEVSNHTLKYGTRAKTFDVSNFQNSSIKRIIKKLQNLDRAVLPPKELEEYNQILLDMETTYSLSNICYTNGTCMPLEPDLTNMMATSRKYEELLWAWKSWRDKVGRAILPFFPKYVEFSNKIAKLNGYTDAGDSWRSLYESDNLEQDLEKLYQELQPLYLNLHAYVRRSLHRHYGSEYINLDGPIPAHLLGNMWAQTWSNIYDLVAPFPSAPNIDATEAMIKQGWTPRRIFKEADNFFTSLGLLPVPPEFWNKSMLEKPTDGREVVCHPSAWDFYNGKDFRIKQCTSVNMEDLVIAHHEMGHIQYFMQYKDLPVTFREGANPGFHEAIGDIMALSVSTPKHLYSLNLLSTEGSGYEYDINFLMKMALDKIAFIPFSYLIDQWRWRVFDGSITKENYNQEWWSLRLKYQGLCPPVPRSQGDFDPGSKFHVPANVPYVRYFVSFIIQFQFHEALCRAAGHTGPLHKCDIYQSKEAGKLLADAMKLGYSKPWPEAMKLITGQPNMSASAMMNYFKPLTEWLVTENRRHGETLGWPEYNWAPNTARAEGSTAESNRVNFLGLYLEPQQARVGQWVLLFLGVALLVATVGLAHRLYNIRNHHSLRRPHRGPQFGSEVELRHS
How it was run: (§1)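 Prescreen in mice: single oral dose of 2.6 X 10-5 mol/kg of prodrug (thioacetyl and benzyl ester protected, tested as stereoisomer mixtures). Inhibition of binding of a tritiated ACE probe to lung measured 20 and 60 min after dosing. Mean ± SEM of three experiments, three mice each.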

[2] = molecular target: T1, Angiotensin-converting enzyme (Mus musculus); assay: (§2) In vivo inhibition of lung Angiotensin I converting enzyme in mouse at a dose of 2.6*10e-5 mol/kg after 60 min oral administration; type: organism-based; how it was run: as §1
[3] = molecular target: T2, Neprilysin (Mus musculus) (UniProt Q61391); assay: Inhibition of Neutral Endopeptidase activity was measured by using the displacement of [3H]HACBOGly from mouse kidney after 2 hr oral administration; design: scale not given: the % may be the effect or the level left
T2 sequence (whole entry): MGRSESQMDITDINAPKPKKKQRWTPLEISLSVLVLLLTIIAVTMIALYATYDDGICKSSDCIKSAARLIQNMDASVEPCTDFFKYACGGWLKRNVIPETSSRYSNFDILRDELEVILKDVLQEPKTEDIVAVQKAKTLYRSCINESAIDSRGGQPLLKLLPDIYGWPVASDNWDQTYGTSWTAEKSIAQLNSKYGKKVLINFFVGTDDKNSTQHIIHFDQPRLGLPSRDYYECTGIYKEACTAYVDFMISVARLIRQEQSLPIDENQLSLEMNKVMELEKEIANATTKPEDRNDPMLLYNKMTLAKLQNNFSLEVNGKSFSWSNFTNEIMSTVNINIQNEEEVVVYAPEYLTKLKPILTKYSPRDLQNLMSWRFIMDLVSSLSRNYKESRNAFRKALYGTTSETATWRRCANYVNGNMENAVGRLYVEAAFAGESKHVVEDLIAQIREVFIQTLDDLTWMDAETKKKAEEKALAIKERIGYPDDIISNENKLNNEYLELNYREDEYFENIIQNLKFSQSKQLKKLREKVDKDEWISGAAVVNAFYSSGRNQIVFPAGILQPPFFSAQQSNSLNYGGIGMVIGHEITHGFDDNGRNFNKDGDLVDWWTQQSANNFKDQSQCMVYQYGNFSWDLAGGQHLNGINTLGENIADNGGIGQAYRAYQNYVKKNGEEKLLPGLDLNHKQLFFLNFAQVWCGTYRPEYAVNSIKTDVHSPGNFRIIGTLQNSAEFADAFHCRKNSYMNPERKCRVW
How it was run: (§3)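 Mice dosed orally at 2.6 X 10-6 mol/kg in 10% ethanol/10% cremophor/80% water. [3H]HACBOGly (1 uCi) injected iv at intervals after dosing. Kidneys taken 15 min later, homogenized in 50 mM Tris-HCl pH 7.4 at 4 °C and filtered, radioactivity counted. Inhibition expressed as percent displacement versus control. Nonspecific binding defined with coinjected retrothiorphan (10.000 eq).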

[4] = molecular target: T2, Neprilysin (Mus musculus); assay: Inhibition of Neutral Endopeptidase activity was measured by using the displacement of [3H]HACBOGly from mouse kidney after 4 hr oral administration; design: scale not given: the % may be the effect or the level left; how it was run: as §3
[5] = molecular target: T2, Neprilysin (Mus musculus); assay: Inhibition of Neutral Endopeptidase activity was measured by using the displacement of [3H]HACBOGly from mouse kidney after 16h oral administration; design: scale not given: the % may be the effect or the level left; how it was run: as §3
[6] = molecular target: T1, Angiotensin-converting enzyme (Mus musculus); assay: In vivo inhibition of lung ACE was observed at 30 min after oral administration of the compound; type: organism-based; design: concentration or dose not given beside the values
[7] = molecular target: T1, Angiotensin-converting enzyme (Mus musculus); assay: In vivo inhibition of lung ACE was observed at 240 min after oral administration of the compound; type: functional, organism-based; design: concentration or dose not given beside the values
[8] = molecular target: T2, Neprilysin (Mus musculus); assay: Inhibition of Neutral Endopeptidase activity was measured by using the displacement of [3H]HACBOGly from mouse kidney after 8 hr oral administration; design: scale not given: the % may be the effect or the level left; how it was run: as §3
[9] = molecular target: T1, Angiotensin-converting enzyme (Mus musculus); assay: In vivo inhibition of lung ACE was observed at 120 min after oral administration of the compound; type: functional, organism-based; design: concentration or dose not given beside the values
[10] = molecular target: T2, Neprilysin (Mus musculus); assay: Inhibition of Neutral Endopeptidase activity was measured by using the displacement of [3H]HACBOGly from mouse kidney after 1 hour oral administration; design: scale not given: the % may be the effect or the level left; how it was run: as §3
Mus musculus [11] = assay: In vivo inhibition of lung ACE was observed at 60 min after oral administration; type: functional; design: concentration or dose not given beside the values
Mus musculus [12] = assay: as §2; type: functional; how it was run: as §1
Mus musculus [13] = assay: Time course of the in vivo inhibition (percent of control) of lung ACE was observed at 30 min after oral administration of the compound; type: functional; design: scale not given: the % may be the effect or the level left

Row | SMILES | inhibition [1] | inhibition [2] | Control [3] | Control [4] | Control [5] | Control [6] | Control [7] | Control [8] | Control [9] | Control [10] | Control (Mus musculus [11]) | Inhibition (Mus musculus [12]) | Control (Mus musculus [13])
1 | CC(=O)SCC(C(=O)NCC(=O)OCc1ccccc1)C(C)c1ccccc1 (configuration not stated) | 36% | 43% |  |  |  |  |  |  |  |  |  |  | 
2 | C[C@H](NC(=O)[C@@H](CSC(=O)C12CC3CC(CC(C3)C1)C2)[C@@H](C)c1ccccc1)C(=O)O |  |  | 100% | 100% | 10% | 72% | 37% | 94% | 42% | 100% | 54% |  | 
3 | CC(=O)SCC(C(=O)N[C@@H](C)C(=O)OCc1ccccc1)C(C)c1ccccc1 (some centres not stated) | 54% |  |  |  |  |  | 2% |  | 21% |  | 46% | 44% | 41%
